# Measurements collected from several papers.
# Protocols differ between the studies behind these lines.
# MTNR1B: Melatonin receptor type 1B (MTNR1B, Homo sapiens, UniProt P49286)
# HTR1B: 5-hydroxytryptamine receptor 1B (HTR1B, Homo sapiens, UniProt P28222)
Structure (SMILES),target,test,setting,measurement,result
O=C(NCCc1cccc2ccccc12)C1CCC1,MTNR1B,"cAMP, agonist, TR-FRET",,EC50,1660 nM
Cc1cc2nc3c(=O)[nH]c(=O)nc-3n(C[C@H](O)[C@H](O)[C@H](O)COP(=O)(O)OP(=O)(O)OC[C@H]3O[C@@H](n4cnc5c(N)ncnc54)[C@H](O)[C@@H]3O)c2cc1C,"Protein PRRC2C (Homo sapiens, UniProt Q9Y520)",binding,lysate,Kd,23700 nM
COc1ccc(Br)c(CNc2cccnc2)c1,MTNR1B,cell-free assay,,Ki,6.92 nM
C=C1CC[C@@H]2[C@](C)(CO)[C@H](O)CC[C@@]2(C)[C@@H]1CCC1=CCOC1=O,"UDP-glucuronosyltransferase 2B7 (UGT2B7, Homo sapiens, UniProt P16662)","enzyme activity, inhibitor",pH 7.4,Ki,1500 nM
Cc1cc(Nc2cc3ncccc3c(N[C@@H]3C[C@H]4CC[C@@H](C3)N4CCC#N)n2)n[nH]1,"Death-associated protein kinase 1 (DAPK1, Homo sapiens, UniProt P53355)","binding, competition with immobilised ligand",,Kd,96 nM
CCc1ccc2scc(CCNC(C)=O)c2c1,MTNR1B,"cAMP, agonist, TR-FRET",,EC50,39.8 nM
CCCCN1CCC(COC(=O)c2ccc(N)c(OCF)c2)CC1,HTR1B,"cell-free assay, radioligand",,Ki,> 10000 nM
CCC(=O)NC1Cc2ccccc2C(c2ccccc2)C1 (centres unmarked),MTNR1B,"GTPγS binding, agonist, radiometric",cell membranes,EC50,1.58 nM
COc1ccc2c(c1)C(=O)C1(CCc3ccccc31)O2 (centres unmarked),"Peptidyl-prolyl cis-trans isomerase NIMA-interacting 1 (PIN1, Homo sapiens, UniProt Q13526)","enzyme activity, inhibitor",,Ki,77000 nM
O=C1c2ccccc2CCN1CCCCN1CCN(c2cccc(Cl)c2Cl)CC1,HTR1B,"ligand displacement, radioligand",,Ki,73 nM
CC(=O)NCCc1c(Cc2ccccc2)[nH]c2ccccc12,MTNR1B,"cAMP, antagonist, TR-FRET",,Kb,~100 nM
C=CC(=O)Nc1cccc(CN2C(=O)N(c3c(Cl)c(OC)cc(OC)c3Cl)Cc3cnc(NCCCCN(CC)CC)nc32)c1,"Mitogen-activated protein kinase 7 (MAPK7, Homo sapiens, UniProt Q13164)","binding, competition with immobilised ligand",,Kd,160 nM
Nc1nc(NCc2ccc(Oc3ccccc3)cc2)nc(-c2c(F)cccc2CO)n1,MTNR1B,"cell-free assay, radioligand",,Ki,1100 nM
CC(C)c1ccc(CNc2cccc(-c3nnc[nH]3)c2)cc1,MTNR1B,cell-free assay,,Ki,3720 nM
